# Rows were chosen to be rich in hits. Some 2.9% of all compounds tested hit in one or more screens of this group.
# APOBEC3A inh: blocks human APOBEC3A ssDNA deamination; P31941; recombinant A3A, FAM/TAMRA ssDNA deamination fluorescence; 0.41% of 330,000 active; inhibition, % at 20 µM; AID 493011;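 active = at least 40% inhibition at 20 µM here, with at most 30% in a related deaminase screen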
# Target sequence (P31941 whole entry, looked up): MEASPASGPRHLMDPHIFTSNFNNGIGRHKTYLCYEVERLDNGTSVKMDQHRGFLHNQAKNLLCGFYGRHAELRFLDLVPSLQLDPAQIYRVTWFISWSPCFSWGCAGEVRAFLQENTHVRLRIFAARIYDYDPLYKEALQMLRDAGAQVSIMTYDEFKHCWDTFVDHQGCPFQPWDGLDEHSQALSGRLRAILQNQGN
# HCV NS3 hel inh: HCV NS3 helicase inhibition; NS3 helicase DNA unwinding, Cy5 molecular beacon fluorescence; inhibition, % at 10.9 µM; 0.56% of 290,000 active; AID 1800;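 active = inhibition above the mean of all tested compounds plus 3 SD, set per campaign, cut at about 35% in these data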
#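 Compound dosing – single dose, 10.9 µM nominal final, DMSO 0.8% final · System – NS3 helicase fragment of HCV · Buffer or medium – MOPS pH 6.5, MgCl2, DTT, Tween20, BSA · Signal – Cy5 beacon fluorescence read at start and 1 h · Also added – annealed dual-labelled DNA beacon duplex, ATP-started · Schedule – 1 h at 25 °C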
# HCV core dimer: HCV core protein dimerization inhibition. TR-FRET GST/Flag-core106 dimerization, 1536-well. inhibition, % at 5 µM. 0.33% of 300,000 active. AID 1899;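 active = inhibition above the mean of all tested compounds plus 3 SD, set per screening campaign, cut at about 45% in these data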
#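 Assay system: tagged HCV core106 pair (GST and Flag); medium: KF-containing HEPES buffer, pH 7.45, DTT, CHAPS, BSA; also added: Eu donor and XL665 acceptor anti-tag antibodies; dosing: 5 µM single dose; timing: compound-protein-antibody incubation 4 h at 22.5 °C; signal: TR-FRET 671 and 617 nm emission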
# APOBEC3G inh: blocks human APOBEC3G single-stranded DNA deamination; Q9HC16; recombinant A3G, ssDNA deamination FAM/TAMRA fluorescence; inhibition, % at 20 µM; 0.28% of 330,000 active; AID 493012;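 active = inhibition of at least 40% at 20 µM, with no more than 30% in the related APOBEC3A deaminase screen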
# ABHD5-PLIN5 inh: blocks binding of human ABHD5 to perilipin-5. Q00G26+Q8WTS1. Split G. princeps luciferase complementation, luminescence, 4 h. inhibition, % at 4 µM. 0.78% of 360,000 active;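 active = inhibition above the mean inhibition across every tested compound plus 3 SD, cut at about 22% in these data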
# PRMT1 FP inh: inhibitors of human PRMT1; Q99873; recombinant PRMT1, activity-based probe fluorescence polarization; inhibition, % at 2.79 µM; 1.3% of 370,000 active; AID 652257;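 active = inhibition above about 21% made by adding two undisclosed values, limit read from the data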
# ABHD5-PLIN5 conf: ABHD5-PLIN5 interaction inhibition, confirmed | shares compounds with ABHD5-PLIN5 inh | biochemical ABHD5-PLIN5 interaction, luminescence | inhibition, % at 4 µM | 67% of 2,200 active | AID 651612; in the data active = inhibition above about 23%
# HNF4 counter: HNF4 split-luciferase signal hit, counter-screen; HNF4 dimerization, luminescence, biochemical; AID 651674; 77% of 2,200 active; shares compounds with ABHD5-PLIN5 inh; inhibition, % at 4 µM;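 active = mean inhibition across replicate wells exceeding the computed hit threshold, cut at about 13% in these data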;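 note: light from luciferase halves that rejoin when HNF4 fusion proteins dimerize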
# Target sequence (P41235 whole entry, looked up, the tested form may be a part): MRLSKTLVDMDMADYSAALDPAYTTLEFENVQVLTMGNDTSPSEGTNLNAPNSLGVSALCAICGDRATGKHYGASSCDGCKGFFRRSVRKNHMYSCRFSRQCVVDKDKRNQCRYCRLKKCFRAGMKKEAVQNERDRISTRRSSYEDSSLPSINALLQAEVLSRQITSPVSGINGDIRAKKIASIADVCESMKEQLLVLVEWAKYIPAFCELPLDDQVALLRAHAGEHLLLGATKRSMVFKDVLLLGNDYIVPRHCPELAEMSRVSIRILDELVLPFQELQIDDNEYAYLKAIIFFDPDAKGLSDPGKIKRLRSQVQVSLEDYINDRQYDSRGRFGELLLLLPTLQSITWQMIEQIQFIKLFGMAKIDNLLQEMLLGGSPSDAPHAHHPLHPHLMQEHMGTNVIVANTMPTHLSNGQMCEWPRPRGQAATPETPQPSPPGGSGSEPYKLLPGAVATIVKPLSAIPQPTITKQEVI
# PRMT1 inh conf: PRMT1 (human) inhibition, FP confirmation. shares compounds with PRMT1 FP inh. recombinant His-PRMT1, activity-based probe fluorescence polarization. inhibition, % at 2.79 µM. 42% of 3,300 active. AID 687036;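 active = mean inhibition across replicates above the hit cutoff derived for the earlier primary screen, cut at about 22% in these data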
# Numbers stand for hits; – = inactive; · = no result shown.
SMILES,APOBEC3A inh,HCV NS3 hel inh,HCV core dimer,APOBEC3G inh,ABHD5-PLIN5 inh,PRMT1 FP inh,PRMT1 inh conf,others
CCOC(=O)C1SC2(C(F)F)CC1(O)c1c(c(OC)c3occc3c1OC)O2 (stereo not drawn),–,–,–,–,–,29,–,
COC(=O)C1C=C2c3cccc4[nH]cc(c34)CC2N(C)C1 (stereo not drawn),–,–,·,–,·,·,·,
COP(=S)(OC)SCn1nnc2ccccc2c1=O,·,·,·,·,–,89.1,74.3,
CC(C)OC(=O)c1c(N)n(Cc2ccco2)c2nc3ccccc3nc12,–,–,–,–,–,–,·,
CN1C(=O)C(=Cc2ccc(N3CCOCC3)o2)C(=O)N(C)C1=S,–,–,–,–,–,–,·,
Cc1cc(/C=C2\C(=O)NC(=O)N(Cc3ccccc3)C2=O)c(C)n1-c1ccc(Cl)c(C(=O)O)c1,–,–,–,–,–,27.7,–,
CCCNC1=C(C)C(=O)C2=C(C1=O)C(COC(N)=O)[C@]1(OC)C3NC3CN21 (stereo partly drawn),–,–,–,–,–,–,·,
CN(C)c1ccc(C=C2C(=O)NC(=O)NC2=O)cc1,·,·,·,·,–,–,·,
C[C@]12CCC3C(CC[C@H]4C[C@@H](O)CC[C@]34C)C1C[C@@H](Br)[C@H]2O (stereo partly drawn),–,·,·,–,–,–,·,
CN=C(SCc1ccccc1)c1c(O)n(C)c(=O)n(C)c1=O,–,–,–,–,–,–,·,
O=C1NC(=O)N(Cc2ccco2)C(=O)/C1=C/C=C/c1ccco1,–,–,–,–,46,61,–,ABHD5-PLIN5 conf=98;HNF4 counter=80
Cn1cc(NC(=O)CCl)cn1,–,–,–,–,–,–,·,
COP(=O)(CC(=O)O)c1ccccc1 (stereo not drawn),–,–,–,–,–,–,·,
CCN1/C(=C/C=C/C2=[N+](CC)c3ccccc3C2(C)C)C(C)(C)c2ccccc21,·,·,·,·,52,156,131,ABHD5-PLIN5 conf=28;HNF4 counter=37
CN1C(=O)C(=Cc2cn(CC#N)c3ccccc23)C(=O)N(C)C1=O,–,–,·,–,29,32,–,ABHD5-PLIN5 conf=23;HNF4 counter=21
CN1C(=O)C(=Cc2ccc(Sc3ccccc3)o2)C(=O)N(C)C1=S,–,·,–,–,–,36,76,
CNc1cc(Cl)c2nonc2c1[N+](=O)[O-],·,–,·,·,32,57,25,ABHD5-PLIN5 conf=36;HNF4 counter=80
COc1ccccc1NP1(=O)OCC(C)([N+](=O)[O-])CO1 (stereo not drawn),·,·,·,·,–,–,·,
CN(C)c1ccc(CCN2CCOCC2)cc1,–,·,–,–,–,–,·,
CC1CC(C)(O)CC(C(O)CC2CC(=O)NC(=O)C2)C1=O (stereo not drawn),·,·,·,·,–,–,·,
Cc1ccc(S(=O)(=O)c2nc(-c3ccccc3Cl)oc2N(C)C2CCN(C)CC2)cc1,–,·,·,–,–,–,·,
Cc1ccc(S(=O)(=O)Oc2ccccc2C=C2C(=O)N(C)C(=O)N(C)C2=O)cc1,–,–,–,–,35,30,–,ABHD5-PLIN5 conf=71;HNF4 counter=72
CN1C(=O)C(=Cc2coc3ccccc3c2=O)C(=O)N(C)C1=O,–,–,–,–,–,–,·,
O=P(Nc1ccccc1)(Oc1ccccc1)Oc1ccccc1,–,–,–,–,–,82.4,–,
O=C1CC(=O)N(Cc2ccccc2)C(=S)N1,–,–,–,–,–,32,–,
SMILES,APOBEC3A inh,HCV NS3 hel inh,HCV core dimer,APOBEC3G inh,ABHD5-PLIN5 inh,PRMT1 FP inh,PRMT1 inh conf,others
CC(C)(C)N1Cc2ccccc2C1=N,–,–,–,–,–,–,·,
Cc1ccc2cc(C=C(C#N)C#N)c(Cl)nc2c1,–,–,–,–,–,51.6,22.3,
NNc1n[nH]c(=S)n1N,–,–,–,–,–,–,·,
[Cl][Pt+2][Cl].[NH-]C1CCCCC1[NH-] (stereo not drawn),–,·,–,–,36,47,–,ABHD5-PLIN5 conf=60;HNF4 counter=55
O=P(O)(O)Cc1c(Cl)cccc1Cl,–,–,–,–,–,–,·,
CC/C(=N\NC(=S)Nc1ccccc1)c1c(O)[nH]c(=O)[nH]c1=O,–,–,–,–,–,45.3,46.1,
Cc1nonc1OCCNCCNc1ccc([N+](=O)[O-])c2cccnc12,–,–,–,–,–,–,·,
O=C(/C=C/c1ccccc1)N1Cc2ccccc2-n2nncc2C1,·,·,·,·,–,–,·,
CN1C(=O)C(=Cc2cn(CC(=O)N3CCCC3)c3ccccc23)C(=O)N(C)C1=O,–,–,–,–,45,32,–,ABHD5-PLIN5 conf=–;HNF4 counter=34
NC(=O)CSP(=O)(c1ccccc1)c1ccccc1,–,–,–,–,–,37.7,65.0,
CN1C[C@H](CNC(=O)OCc2ccccc2)C[C@@H]2c3cccc4c3c(cn4C)C[C@H]21,–,–,–,–,–,39.3,–,
Cc1cc(OC(C)C(=O)NCc2ccncc2)c2c3c(c(=O)oc2c1)CCCC3 (stereo not drawn),–,–,–,–,–,–,·,
Cc1cc(/C=C2\C(=O)NC(=O)N(Cc3ccccc3Cl)C2=O)c(C)n1-c1ccc(C(=O)O)cc1,–,–,–,–,–,–,·,
CC1CN=C(NCc2ccccc2Cl)S1 (stereo not drawn),–,–,–,–,–,–,·,
Cc1cccc(N2C(=O)NC(=O)/C(=C\C=C\c3ccco3)C2=O)c1,–,–,–,–,24,36,–,ABHD5-PLIN5 conf=93;HNF4 counter=70
CC[C@@H](CO)NC(=O)[C@@H]1C=C2c3cccc4[nH]cc(c34)C[C@H]2N(C)C1,·,·,·,·,–,30.0,–,
Cc1cc(/C=C2\C(=O)NC(=O)N(Cc3ccco3)C2=O)c(C)n1-c1ccc(O)cc1,–,–,46.8,–,–,28.6,–,
C=CCN=C(SCC(=O)c1ccc(Cl)cc1)c1c(O)n(C)c(=O)n(C)c1=O,–,–,–,–,–,29,31,
COc1ccc(/C=C2/C(=O)NC(=O)N(Cc3ccco3)C2=O)cc1,–,–,–,–,·,·,·,
Cc1c(C=C2C(=O)NC(=O)NC2=O)c(=O)n(-c2ccccc2)n1C,–,–,–,–,–,–,·,
CCN1C(=O)/C(=C\c2ccc([N+](=O)[O-])s2)C(=O)NC1=S,·,–,·,·,·,·,·,
CN1C(=O)/C(=C/C=C/c2ccco2)C(=O)NC1=S,–,–,–,–,26,40,57,ABHD5-PLIN5 conf=74;HNF4 counter=49
CCOC(=O)c1c(/N=C/c2c(O)n(-c3ccc(F)cc3)c(=S)[nH]c2=O)sc2c1CCCC2,–,–,–,–,–,27.3,–,

# Bioassay records as filed in PubChem.
